Assay results as given in ChEMBL document CHEMBL1926509, “Discovery of pyrazolo[1,5-a]pyridines as p110α-selective PI3 kinase inhibitors” (Bioorg Med Chem, 2012).

Tests used:
[1] = target: Phosphatidylinositol 4,5-bisphosphate 3-kinase catalytic subunit alpha isoform (Homo sapiens, UniProt P42336); assay: Inhibition of recombinant PI3K p110alpha using L-alpha-phosphatidylinositol as substrate and [gamma33P]ATP after 60 mins by thin layer chromatographic technique
Method in brief: (§1)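 In-house recombinant class Ia PI3K isoform (0.1 µg) with L-α-phosphatidylinositol substrate in lipid kinase buffer (Tris–HCl pH 7.4, NaCl, EDTA), 1% DMSO final. Started with ATP mix (5 mM MgCl₂, 100 µM ATP plus [γ-³³P]ATP), 1 h at room temperature, stopped with 1 M HCl. Lipids extracted in two steps, separated by TLC, read by phosphorimager. Nine inhibitor concentrations; IC50 averaged over two experiments.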

[2] = target: Phosphatidylinositol 4,5-bisphosphate 3-kinase catalytic subunit beta isoform (Homo sapiens, UniProt P42338); assay: Inhibition of recombinant PI3K p110beta using L-alpha-phosphatidylinositol as substrate and [gamma33P]ATP after 60 mins by thin layer chromatographic technique; method in brief: as §1
Sequence of Phosphatidylinositol 4,5-bisphosphate 3-kinase catalytic subunit beta isoform (P42338 whole entry, canonical isoform): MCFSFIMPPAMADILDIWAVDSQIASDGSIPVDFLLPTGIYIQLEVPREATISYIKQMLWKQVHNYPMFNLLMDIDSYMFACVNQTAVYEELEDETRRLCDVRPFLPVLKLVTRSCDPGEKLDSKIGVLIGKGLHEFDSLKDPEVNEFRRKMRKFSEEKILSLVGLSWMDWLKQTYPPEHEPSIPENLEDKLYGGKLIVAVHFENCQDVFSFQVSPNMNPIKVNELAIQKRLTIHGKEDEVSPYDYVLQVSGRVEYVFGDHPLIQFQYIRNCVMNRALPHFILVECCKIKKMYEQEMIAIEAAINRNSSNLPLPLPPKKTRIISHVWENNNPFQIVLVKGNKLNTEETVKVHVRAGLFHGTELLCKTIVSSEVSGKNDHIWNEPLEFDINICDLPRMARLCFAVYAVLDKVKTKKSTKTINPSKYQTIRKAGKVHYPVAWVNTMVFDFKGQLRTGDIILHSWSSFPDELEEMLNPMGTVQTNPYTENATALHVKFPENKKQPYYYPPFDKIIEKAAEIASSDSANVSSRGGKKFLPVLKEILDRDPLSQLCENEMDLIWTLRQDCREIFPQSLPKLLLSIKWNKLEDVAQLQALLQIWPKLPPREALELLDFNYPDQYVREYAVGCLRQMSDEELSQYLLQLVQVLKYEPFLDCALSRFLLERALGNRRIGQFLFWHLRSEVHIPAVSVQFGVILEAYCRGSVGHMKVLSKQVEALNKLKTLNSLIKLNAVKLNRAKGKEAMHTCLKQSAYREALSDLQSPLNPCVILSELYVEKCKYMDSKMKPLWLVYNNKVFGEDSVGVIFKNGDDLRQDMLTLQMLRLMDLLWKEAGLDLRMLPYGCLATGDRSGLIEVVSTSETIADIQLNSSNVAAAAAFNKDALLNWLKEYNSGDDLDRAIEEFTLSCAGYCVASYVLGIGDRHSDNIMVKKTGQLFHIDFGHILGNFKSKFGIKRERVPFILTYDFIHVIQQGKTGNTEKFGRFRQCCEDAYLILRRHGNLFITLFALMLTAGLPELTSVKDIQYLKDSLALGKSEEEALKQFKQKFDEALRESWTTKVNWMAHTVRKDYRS

[3] = target: T1, Phosphatidylinositol 4,5-bisphosphate 3-kinase catalytic subunit delta isoform (Homo sapiens, UniProt O00329); assay: Inhibition of recombinant PI3K p110delta using L-alpha-phosphatidylinositol as substrate and [gamma33P]ATP after 60 mins by thin layer chromatographic technique; method in brief: as §1
T1 sequence (O00329 whole entry): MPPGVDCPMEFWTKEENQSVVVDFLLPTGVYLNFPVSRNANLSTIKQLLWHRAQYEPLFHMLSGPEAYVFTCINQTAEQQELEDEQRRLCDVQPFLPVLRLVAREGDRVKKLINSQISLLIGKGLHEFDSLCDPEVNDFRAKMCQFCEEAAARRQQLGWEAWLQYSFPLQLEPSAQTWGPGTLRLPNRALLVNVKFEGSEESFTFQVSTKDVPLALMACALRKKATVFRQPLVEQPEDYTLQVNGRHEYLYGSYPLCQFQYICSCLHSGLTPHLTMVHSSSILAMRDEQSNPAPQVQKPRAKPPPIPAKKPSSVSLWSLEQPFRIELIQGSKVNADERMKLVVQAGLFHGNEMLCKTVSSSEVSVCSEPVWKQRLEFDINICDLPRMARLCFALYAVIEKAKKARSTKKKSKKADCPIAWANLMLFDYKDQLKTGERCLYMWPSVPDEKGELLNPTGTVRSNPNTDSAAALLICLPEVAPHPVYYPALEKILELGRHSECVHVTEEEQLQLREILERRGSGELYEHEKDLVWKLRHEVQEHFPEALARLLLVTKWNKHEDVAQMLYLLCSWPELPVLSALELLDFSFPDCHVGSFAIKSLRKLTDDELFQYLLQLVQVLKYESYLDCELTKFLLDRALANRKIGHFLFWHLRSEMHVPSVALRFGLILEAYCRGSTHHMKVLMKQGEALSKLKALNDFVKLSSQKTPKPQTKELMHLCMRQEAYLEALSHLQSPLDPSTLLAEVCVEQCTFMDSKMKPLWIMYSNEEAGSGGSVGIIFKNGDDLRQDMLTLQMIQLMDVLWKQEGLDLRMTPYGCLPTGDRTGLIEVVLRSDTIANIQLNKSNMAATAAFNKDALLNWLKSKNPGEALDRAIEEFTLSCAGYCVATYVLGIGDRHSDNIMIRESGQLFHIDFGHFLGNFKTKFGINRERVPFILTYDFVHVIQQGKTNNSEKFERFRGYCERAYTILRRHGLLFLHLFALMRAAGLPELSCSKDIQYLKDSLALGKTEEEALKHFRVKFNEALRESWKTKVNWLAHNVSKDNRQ

[4] = Cytotoxicity against human NZB5 cells expressing wild type p110alpha assessed as inhibition of [3H]thymidine incorporation after 5 days; type: functional, cell-based
Method in brief: (§2)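 Early-passage lab-derived lines in α-MEM with insulin, transferrin, selenite and 5% FBS. Seeded at 1000 cells/well; drug added in 10-fold steps up to 20 µM. Incubated five days under 5% O₂/5% CO₂/90% N₂, with ³H-thymidine (0.04 µCi/well) over the last 6 h. Duplicates per dose; least-squares exponential fit; IC50 is the concentration giving 50% less incorporation.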

[5] = Cytotoxicity against human NZOV9 cells expressing p110alpha Y1021C mutant assessed as inhibition of [3H]thymidine incorporation after 5 days; type: functional, cell-based; method in brief: as §2
[6] = Selectivity ratio of IC50 for PI3K p110beta to IC50 for PI3K p110alpha
[7] = Selectivity ratio of IC50 for PI3K p110delta to IC50 for PI3K p110alpha

Sequence of Phosphatidylinositol 4,5-bisphosphate 3-kinase catalytic subunit alpha isoform (P42336 whole entry, canonical isoform): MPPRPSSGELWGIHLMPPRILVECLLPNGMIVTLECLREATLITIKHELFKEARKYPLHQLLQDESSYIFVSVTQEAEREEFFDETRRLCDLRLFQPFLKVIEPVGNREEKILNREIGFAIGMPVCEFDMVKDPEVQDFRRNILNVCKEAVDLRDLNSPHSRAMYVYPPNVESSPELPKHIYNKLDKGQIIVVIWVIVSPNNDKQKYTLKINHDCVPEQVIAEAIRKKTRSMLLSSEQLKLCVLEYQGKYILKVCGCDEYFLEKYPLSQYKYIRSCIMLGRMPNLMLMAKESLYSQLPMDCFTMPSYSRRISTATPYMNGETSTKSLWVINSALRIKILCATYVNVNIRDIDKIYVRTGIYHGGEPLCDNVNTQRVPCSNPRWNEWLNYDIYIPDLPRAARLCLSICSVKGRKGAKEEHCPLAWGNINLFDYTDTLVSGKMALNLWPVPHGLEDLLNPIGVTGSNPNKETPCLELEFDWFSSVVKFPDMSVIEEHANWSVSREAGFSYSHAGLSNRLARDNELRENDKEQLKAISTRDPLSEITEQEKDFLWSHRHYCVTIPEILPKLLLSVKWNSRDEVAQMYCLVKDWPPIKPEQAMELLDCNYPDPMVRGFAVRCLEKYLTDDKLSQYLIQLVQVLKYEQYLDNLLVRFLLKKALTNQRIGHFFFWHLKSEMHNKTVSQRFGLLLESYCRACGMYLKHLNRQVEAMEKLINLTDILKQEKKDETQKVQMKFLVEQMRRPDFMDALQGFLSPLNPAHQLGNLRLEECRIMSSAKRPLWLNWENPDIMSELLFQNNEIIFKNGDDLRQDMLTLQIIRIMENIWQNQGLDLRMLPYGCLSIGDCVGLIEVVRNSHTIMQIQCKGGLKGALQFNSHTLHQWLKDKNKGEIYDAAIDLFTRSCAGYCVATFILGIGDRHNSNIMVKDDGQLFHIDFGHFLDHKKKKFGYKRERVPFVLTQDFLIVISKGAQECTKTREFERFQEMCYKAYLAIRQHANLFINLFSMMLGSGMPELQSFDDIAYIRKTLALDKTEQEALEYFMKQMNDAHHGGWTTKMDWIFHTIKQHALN

Row | IC50 [1] | IC50 [2] | IC50 [3] | Ratio IC50 [6] | Ratio IC50 [7] | SMILES | IC50 [4] | IC50 [5]
1 | > 1000 nM | > 1000 nM | > 1000 nM | – | – | CNC(=O)c1ccn2ncc(/C=N/N(C)S(=O)(=O)c3cc([N+](=O)[O-])ccc3C)c2c1 | 10000 nM | 10000 nM
2 | 960 nM | > 10000 nM | 3400 nM | 60 | 40 | Cc1ccc([N+](=O)[O-])cc1S(=O)(=O)N(C)/N=C/c1cnn2ccccc12 | 470 nM | 660 nM
3 | 1100 nM | > 1000 nM | > 1000 nM | – | – | Cc1ccc([N+](=O)[O-])cc1S(=O)(=O)N(C)/N=C/c1cnn2ccc(C3CC3)cc12 | 740 nM | 670 nM
4 | > 1000 nM | > 1000 nM | > 1000 nM | – | – | CCc1ccn2ncc(/C=N/N(C)S(=O)(=O)c3cc([N+](=O)[O-])ccc3C)c2c1 | 410 nM | 560 nM
5 | 130 nM | > 1000 nM | > 1000 nM | – | – | C=Cc1ccn2ncc(/C=N/N(C)S(=O)(=O)c3cc([N+](=O)[O-])ccc3C)c2c1 | 990 nM | 580 nM
6 | 340 nM | > 1000 nM | > 1000 nM | – | – | Cc1ccc([N+](=O)[O-])cc1S(=O)(=O)N(C)/N=C/c1cnn2ccc(O)cc12 | > 20000 nM | > 20000 nM
7 | 910 nM | > 1000 nM | > 1000 nM | – | – | CC(=O)Oc1ccn2ncc(/C=N/N(C)S(=O)(=O)c3cc([N+](=O)[O-])ccc3C)c2c1 | 8200 nM | 8900 nM
8 | 3.8 nM | 230 nM | 150 nM | – | – | Cc1ccc([N+](=O)[O-])cc1S(=O)(=O)N(C)/N=C/c1cnn2ccc(Br)cc12 | 310 nM | 50 nM
9 | 150 nM | > 1000 nM | > 1000 nM | – | – | Cc1ccc([N+](=O)[O-])cc1S(=O)(=O)N(C)/N=C/c1cnn2ccc(C(F)(F)F)cc12 | 70 nM | 90 nM
10 | 530 nM | > 1000 nM | > 1000 nM | – | – | Cc1ccc([N+](=O)[O-])cc1S(=O)(=O)N(C)/N=C/c1cnn2ccc(C(N)=O)cc12 | 600 nM | 10000 nM
11 | 2.9 nM | 390 nM | 90 nM | – | – | Cc1ccc([N+](=O)[O-])cc1S(=O)(=O)N(C)/N=C/c1cnn2ccc(Cl)cc12 | – | 550 nM
12 | 110 nM | > 1000 nM | 700 nM | – | – | Cc1ccn2ncc(/C=N/N(C)S(=O)(=O)c3cc([N+](=O)[O-])ccc3C)c2c1 | 50 nM | 70 nM
13 | 16 nM | 370 nM | 170 nM | – | – | Cc1ccc([N+](=O)[O-])cc1S(=O)(=O)N(C)/N=C/c1cnn2ccc(I)cc12 | 40 nM | 50 nM
14 | 2.4 nM | 30 nM | 41 nM | – | – | C#Cc1ccn2ncc(/C=N/N(C)S(=O)(=O)c3cc([N+](=O)[O-])ccc3C)c2c1 | 160 nM | 110 nM

The next lines start with the compound.

Row | SMILES | IC50 [1] | IC50 [2] | IC50 [3] | Ratio IC50 [6] | Ratio IC50 [7] | IC50 [4] | IC50 [5]
15 | COC(=O)c1ccn2ncc(/C=N/N(C)S(=O)(=O)c3cc([N+](=O)[O-])ccc3C)c2c1 | 360 nM | > 1000 nM | 690 nM | – | – | 1800 nM | 1500 nM
16 | Cc1ccc([N+](=O)[O-])cc1S(=O)(=O)N(C)/N=C/c1cnn2cc(F)c(C#N)cc12 | 45 nM | 1800 nM | 2500 nM | – | – | – | –
17 | CCC/C(=N\N(C)S(=O)(=O)c1cc([N+](=O)[O-])ccc1C)c1cnn2ccc(C#N)cc12 | 610 nM | > 1000 nM | > 1000 nM | – | – | 680 nM | 2300 nM
18 | Cc1ccc([N+](=O)[O-])cc1S(=O)(=O)N(C)/N=C/c1cnn2cccc(C)c12 | > 1000 nM | > 1000 nM | > 1000 nM | – | – | 18000 nM | > 20000 nM
19 | CC/C(=N\NS(=O)(=O)c1cc([N+](=O)[O-])ccc1C)c1cnn2ccc(C#N)cc12 | 10 nM | > 1000 nM | 440 nM | – | – | 88 nM | 360 nM
20 | COc1ccn2ncc(/C=N/N(C)S(=O)(=O)c3cc([N+](=O)[O-])ccc3C)c2c1 | 190 nM | > 1000 nM | > 1000 nM | – | – | 940 nM | 520 nM
21 | CCC/C(=N\NS(=O)(=O)c1cc([N+](=O)[O-])ccc1C)c1cnn2ccc(C#N)cc12 | 39 nM | > 1000 nM | 310 nM | – | – | 370 nM | 640 nM
22 | Cc1ccc([N+](=O)[O-])cc1S(=O)(=O)N(C)/N=C/c1cnn2ccc(C(=O)N(C)C)cc12 | > 1000 nM | > 1000 nM | > 1000 nM | – | – | 10000 nM | 10000 nM
23 | Cc1ccc([N+](=O)[O-])cc1S(=O)(=O)N/N=C/c1cnn2ccc(C#N)cc12 | 13 nM | 620 nM | 580 nM | – | – | 2600 nM | 4900 nM
24 | C/C(=N\N(C)S(=O)(=O)c1cc([N+](=O)[O-])ccc1C)c1cnn2ccc(Br)cc12 | 1200 nM | > 1000 nM | > 1000 nM | – | – | > 20000 nM | > 20000 nM
25 | C/C(=N\N(C)S(=O)(=O)c1cc([N+](=O)[O-])ccc1C)c1cnn2ccc(C#N)cc12 | 80 nM | 600 nM | 510 nM | – | – | 4400 nM | 7500 nM
26 | Cc1ccc([N+](=O)[O-])cc1S(=O)(=O)N(C)/N=C/c1cnn2c(C)cccc12 | 1600 nM | > 1000 nM | > 1000 nM | – | – | 6000 nM | 1200 nM
27 | CC/C(=N\N(C)S(=O)(=O)c1cc([N+](=O)[O-])ccc1C)c1cnn2ccc(C#N)cc12 | 390 nM | > 1000 nM | > 1000 nM | – | – | 410 nM | 3700 nM
28 | Cc1ccc([N+](=O)[O-])cc1S(=O)(=O)N(C)/N=C/c1cnn2cccc(Br)c12 | > 1000 nM | > 1000 nM | > 1000 nM | – | – | > 20000 nM | 6500 nM
29 | Cc1ccc([N+](=O)[O-])cc1S(=O)(=O)N(C)/N=C/c1cnn2ccc(-c3ccccc3)cc12 | > 1000 nM | > 1000 nM | > 1000 nM | – | – | 10000 nM | 10000 nM
30 | Cc1ccc2c(/C=N/N(C)S(=O)(=O)c3cc([N+](=O)[O-])ccc3C)cnn2c1 | > 1000 nM | > 1000 nM | > 1000 nM | – | – | 10000 nM | 8000 nM
31 | C/C(=N\NS(=O)(=O)c1cc([N+](=O)[O-])ccc1C)c1cnn2ccc(Br)cc12 | 30 nM | 480 nM | 220 nM | – | – | 420 nM | 350 nM
32 | C/C(=N\NS(=O)(=O)c1cc([N+](=O)[O-])ccc1C)c1cnn2ccc(C#N)cc12 | 7 nM | 410 nM | 900 nM | – | – | 1100 nM | 2100 nM
33 | Cc1ccc([N+](=O)[O-])cc1S(=O)(=O)N(C)/N=C/c1cnn2cc(Br)ccc12 | > 1000 nM | > 1000 nM | > 1000 nM | – | – | > 20000 nM | 4500 nM
